In ChEMBL document CHEMBL4373647, “Design, synthesis, and antimicrobial evaluation of 1,4-dihydroindeno[1,2-c]pyrazole tethered carbohydrazide hybrids: exploring their in silico ADMET, ergosterol inhibition and ROS inducing potential” (Medchemcomm, 2019):
≈ marks a conversion by molar mass, not a printed value. Calls of active or inactive are those of the source. The rule behind the calls is not given here.

Legend:
Micrococcus luteus = assay: Antibacterial activity against Micrococcus luteus MTCC 2470 assessed as inhibition of bacterial growth incubated for 24 hrs by agar well diffusion method; format: functional; details: MTCC 2470, 24 h
Summary of the method: (§1)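 Strains from MTCC; inoculum at 0.5 McFarland spread on Mueller-Hinton agar; 6 mm wells loaded with compound over 125–0.97 µg/mL; ciprofloxacin positive control (same range), DMSO negative control. Plates held 24 h at 37 °C; MIC taken as lowest concentration giving a clear inhibition zone. Triplicate runs, mean MIC reported.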

Raoultella planticola [1] = assay: Antibacterial activity against Klebsiella planticola MTCC 530 assessed as inhibition of bacterial growth incubated for 24 hrs by agar well diffusion method; format: functional; details: MTCC 530, 24 h; summary of the method: as §1
Candida albicans [2] = assay: Antifungal activity against Candida albicans MTCC 183 assessed as inhibition of fungal growth incubated for 24 hrs by agar well diffusion method; format: functional
Summary of the method: (§2)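 Candida strains from MTCC, pre-cultured and spread on Mueller Hinton agar. Wells received compound dissolved in 10% DMSO, 125–0.97 µg/mL; miconazole standard over the same range, DMSO negative control. After 24 h at 37 °C, MIC was read as the lowest concentration giving an inhibition zone. Duplicate experiments, means given.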

Candida albicans [3] = assay: Antifungal activity against Candida albicans MTCC 227 assessed as inhibition of fungal growth incubated for 24 hrs by agar well diffusion method; format: functional; details: MTCC 227, 24 h; summary of the method: as §2
Candida albicans [4] = assay: Antifungal activity against Candida albicans MTCC 3018 assessed as inhibition of fungal growth incubated for 24 hrs by agar well diffusion method; format: functional; details: MTCC 3018, 24 h; summary of the method: as §2
Staphylococcus aureus = assay: Bactericidal activity against Staphylococcus aureus MLS-16 MTCC 2940 assessed as bacterial killing incubated for 24 hrs; format: functional; details: MLS-16 MTCC 2940, 24 h
Summary of the method: (§3)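 Broth tube assay: compound at 0–125 µg/mL in Mueller Hinton broth, overnight culture added to 0.5 McFarland (1.5 × 10^8 cfu/mL), held 24 h at 37 °C. 10 µL from each tube plated on Mueller Hinton agar. MBC is the lowest concentration that kills the strain. Duplicates, means reported.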

Bacillus subtilis = assay: Bactericidal activity against Bacillus subtilis MTCC 121 assessed as bacterial killing incubated for 24 hrs; format: functional; details: MTCC 121, 24 h; summary of the method: as §3
Raoultella planticola [5] = assay: Bactericidal activity against Klebsiella planticola MTCC 530 assessed as bacterial killing incubated for 24 hrs; format: functional; details: MTCC 530, 24 h; summary of the method: as §3
[6] = target: Lanosterol 14-alpha demethylase (Candida albicans (strain SC5314 / ATCC MYA-2876) (Yeast), UniProt P10613); assay: Inhibition of CYP51 in Candida albicans MTCC 3017 assessed as reduction in ergosterol level incubated for 20 hrs by UV-visible spectrophotometry analysis
Chain of Lanosterol 14-alpha demethylase (P10613 whole entry): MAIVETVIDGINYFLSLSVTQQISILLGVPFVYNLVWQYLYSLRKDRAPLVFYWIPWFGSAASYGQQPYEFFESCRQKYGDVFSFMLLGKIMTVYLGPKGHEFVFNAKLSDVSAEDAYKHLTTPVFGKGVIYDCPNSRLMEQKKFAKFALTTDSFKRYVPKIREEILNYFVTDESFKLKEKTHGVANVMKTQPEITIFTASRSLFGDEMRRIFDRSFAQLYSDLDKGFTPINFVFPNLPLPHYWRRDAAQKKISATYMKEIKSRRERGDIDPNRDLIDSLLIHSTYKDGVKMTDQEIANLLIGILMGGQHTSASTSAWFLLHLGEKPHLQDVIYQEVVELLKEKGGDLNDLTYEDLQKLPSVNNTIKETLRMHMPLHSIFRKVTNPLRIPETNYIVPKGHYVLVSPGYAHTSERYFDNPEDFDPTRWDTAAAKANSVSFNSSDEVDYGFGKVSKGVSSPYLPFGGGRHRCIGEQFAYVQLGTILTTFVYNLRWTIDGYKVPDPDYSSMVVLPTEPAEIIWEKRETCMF
Summary of the method: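 Modified Breivik–Owades sterol method: Mueller Hinton broth with compound at 0, 2, 4, 8, 16 µg/mL, inoculated with single Candida colonies, shaken at 200 rpm for 20 h at 30 °C. Pellets washed and weighed, saponified in 25% alcoholic KOH for 70 min at 90 °C, sterols extracted into n-heptane, diluted 1:5 in ethanol and scanned at 230–310 nm. Triplicates.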

Candida albicans [7] = assay: Induction of ROS generation in Candida albicans MTCC 3017 assessed as accumulation of intracellular ROS level by measuring fluorescence intensity at 25 ug/ml after 24 hrs by DCFH-DA probe based fluorimetric assay; format: functional, organism-based
Summary of the method: (§4)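 C. albicans MTCC 3017 biofilms grown 24 h at 37 °C in 96-well plates, then treated 24 h with compound at 0, 5, 10, 15, 20, 25 µg/mL; untreated cells served as control. Cells then loaded with 10 µM DCFH-DA for 24 h in the dark, and fluorescence read at 485 nm excitation and 535 nm emission. Triplicates.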

Pichia kudriavzevii = assay: Antifungal activity against Candida krusei MTCC 3020 assessed as inhibition of fungal growth incubated for 24 hrs by agar well diffusion method; format: functional; details: MTCC 3020, 24 h; summary of the method: as §2
Candida albicans [8] = assay: Fungicidal activity against Candida albicans MTCC 183 assessed as fungal killing incubated for 24 hrs; format: functional
Summary of the method: (§5)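 Compound at 125–0.97 µg/mL in Mueller Hinton broth in microcentrifuge tubes, each Candida strain added, held 24 h at 37 °C. 10 µL of the treated suspension plated on Mueller Hinton agar and incubated a further 24 h at 37 °C. MFC is the lowest concentration that kills the strain. Duplicates, means reported.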

Candida albicans [9] = assay: Fungicidal activity against Candida albicans MTCC 1637 assessed as fungal killing incubated for 24 hrs; format: functional; details: MTCC 1637, 24 h; summary of the method: as §5
Candida albicans [10] = assay: Fungicidal activity against Candida albicans MTCC 3018 assessed as fungal killing incubated for 24 hrs; format: functional; details: MTCC 3018, 24 h; summary of the method: as §5
Candida albicans [11] = assay: Fungicidal activity against Candida albicans MTCC 7315 assessed as fungal killing incubated for 24 hrs; format: functional; details: MTCC 7315, 24 h; summary of the method: as §5
Candida albicans [12] = assay: Ratio of MFC to MIC against Candida albicans MTCC 183; format: functional
Candida albicans [13] = assay: Ratio of MFC to MIC against Candida albicans MTCC 227; format: functional
Summary of the method: (§6)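 MIC by agar well diffusion: Candida lawns on Mueller-Hinton agar, wells loaded with compound in 10% DMSO (125–0.97 µg/mL), 24 h at 37 °C, lowest concentration giving an inhibition zone. MFC: compound in Mueller-Hinton broth (125–0.97 µg/mL) with yeast, 24 h at 37 °C, 10 µL plated on agar, lowest killing concentration after 24 h. Ratio is MFC/MIC.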

Candida albicans [14] = assay: Ratio of MFC to MIC against Candida albicans MTCC 3018; format: functional; summary of the method: as §6
Candida albicans [15] = assay: Induction of ROS generation in Candida albicans MTCC 3017 assessed as accumulation of intracellular ROS level by measuring fluorescence intensity after 24 hrs by DCFH-DA probe based fluorimetric assay; format: functional, organism-based; summary of the method: as §4
Candida albicans [16] = assay: Induction of ROS generation in Candida albicans MTCC 3017 assessed as accumulation of intracellular ROS level by measuring fluorescence intensity at 5 ug/ml after 24 hrs by DCFH-DA probe based fluorimetric assay; format: functional, organism-based; summary of the method: as §4

MIC (Micrococcus luteus) [µg/mL] | MIC (Candida albicans [2]) | MIC (Candida albicans [3]) [µg/mL] | MIC (Candida albicans [4]) [µg/mL] | inhibition (INH) [6] | MIC (Pichia kudriavzevii) [µg/mL] | Compound | MIC (Raoultella planticola [1]) [µg/mL] | MBC (Staphylococcus aureus) [µg/mL] | MBC (Bacillus subtilis) [µg/mL] | MBC (Raoultella planticola [5]) [µg/mL] | Activity (Candida albicans [7]) | MFC (Candida albicans [8]) | MFC (Candida albicans [9]) [µg/mL] | MFC (Candida albicans [10]) [µg/mL] | MFC (Candida albicans [11]) [µg/mL] | Ratio (Candida albicans [12]) | Ratio (Candida albicans [13]) | Ratio (Candida albicans [14]) | Activity (Candida albicans [15]) | Activity (Candida albicans [16]) | also measured
7.8 (≈ 20.2 µM) | inactive | 7.8 (≈ 20.2 µM) | 7.8 (≈ 20.2 µM) | Dose-dependent effect | 15.6 (≈ 40.4 µM) | COc1ccc2c(c1)Cc1c(C(=O)N/N=C/c3c(F)cc(F)cc3F)n[nH]c1-2 | 7.8 (≈ 20.2 µM) | 7.8 (≈ 20.2 µM) | 15.6 (≈ 40.4 µM) | 15.6 (≈ 40.4 µM) | Active | inactive | 31.2 (≈ 80.8 µM) | 15.6 (≈ 40.4 µM) | 31.2 (≈ 80.8 µM) | 2 | 2 | 2 | Dose-dependent effect | Active | –
3.9 (≈ 10.3 µM) | – | 3.9 (≈ 10.3 µM) | 7.8 (≈ 20.6 µM) | Dose-dependent effect | 7.8 (≈ 20.6 µM) | COc1ccc2c(c1)Cc1c(C(=O)N/N=C/c3ccc(O)c(OC)c3)n[nH]c1-2 | 3.9 (≈ 10.3 µM) | 7.8 (≈ 20.6 µM) | 15.6 (≈ 41.2 µM) | 7.8 (≈ 20.6 µM) | Active | – | 15.6 (≈ 41.2 µM) | 15.6 (≈ 41.2 µM) | 15.6 (≈ 41.2 µM) | 2 | 2 | 2 | Dose-dependent effect | Active | MIC (Candida albicans [2]; MTCC 183, 24 h): 15.6 µg/mL (≈ 41.2 µM); MFC (Candida albicans [8]; MTCC 183, 24 h): 31.2 µg/mL (≈ 82.5 µM)
7.8 (≈ 22.4 µM) | inactive | 7.8 (≈ 22.4 µM) | 15.6 (≈ 44.8 µM) | – | 15.6 (≈ 44.8 µM) | COc1cc(/C=N/NC(=O)c2n[nH]c3c2Cc2ccccc2-3)ccc1O | 3.9 (≈ 11.2 µM) | 15.6 (≈ 44.8 µM) | 7.8 (≈ 22.4 µM) | 7.8 (≈ 22.4 µM) | – | inactive | 31.2 (≈ 89.6 µM) | 31.2 (≈ 89.6 µM) | 15.6 (≈ 44.8 µM) | 2 | 2 | 2 | – | – | –
7.8 (≈ 23.2 µM) | inactive | 7.8 (≈ 23.2 µM) | 15.6 (≈ 46.4 µM) | – | 15.6 (≈ 46.4 µM) | O=C(N/N=C/c1ccc(O)cc1)c1n[nH]c2c1Cc1cc(F)ccc1-2 | 7.8 (≈ 23.2 µM) | 7.8 (≈ 23.2 µM) | 15.6 (≈ 46.4 µM) | 15.6 (≈ 46.4 µM) | – | inactive | 31.2 (≈ 92.8 µM) | 31.2 (≈ 92.8 µM) | 31.2 (≈ 92.8 µM) | 2 | 2 | 2 | – | – | –
7.8 (≈ 24.5 µM) | inactive | 7.8 (≈ 24.5 µM) | 7.8 (≈ 24.5 µM) | – | 15.6 (≈ 49 µM) | O=C(N/N=C/c1ccc(O)cc1)c1n[nH]c2c1Cc1ccccc1-2 | 7.8 (≈ 24.5 µM) | 7.8 (≈ 24.5 µM) | 15.6 (≈ 49 µM) | 15.6 (≈ 49 µM) | – | inactive | 31.2 (≈ 98 µM) | 15.6 (≈ 49 µM) | 31.2 (≈ 98 µM) | 2 | 2 | 2 | – | – | –
